Results taken from article PMC6282775 (Journal of Clinical Pharmacology, 2018).

How the values were obtained:
[1] = test system: plasma proteins; conditions: cited from earlier work
[2] = Safety evaluations in the clinical study; type: in vivo, human
In short: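 Open-label, multicenter, parallel-group study in healthy subjects and subjects with moderate (Child-Pugh B) or severe (Child-Pugh C) hepatic impairment. Subjects fasted at least 10 h, then took one oral 300-mg capsule dose of test compound with water 30 min after starting a standard meal. No food for 4 h. Adverse events, vital signs, clinical laboratory tests and ECGs were recorded, with follow-up 7–10 days after dosing.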

[3] = Unbound fraction; type: in vivo, human; conditions: for fraction unbound: human, plasma, oral, 300 mg, median value of individual mean fu%, plasma 6 and 12 hours postdose; for GMR of unbound AUC0‐∞ / GMR of unbound Cmax: single 300-mg dose of alectinib
In short: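 Single oral 300 mg dose given 30 min after the start of a standard ~514 kcal meal, after a ≥10 h fast. Plasma taken 6 and 12 h postdose was dialyzed in triplicate, and plasma and buffer were analysed by LC-MS/MS. Samples were spiked if levels were too low. fu% = unbound/total ×100, geometric mean of triplicates (outlier dropped if CV >45.0%). GMRs from ANOVA of log Cmax and AUC0‐∞, with matched controls as a random effect.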

[4] = test system: CYP3A; conditions: cited from earlier work
[5] = Clinical hepatic impairment study: total plasma PK of alectinib and M4; type: in vivo, human; conditions: single 300-mg dose of alectinib
[6] = moderate hepatic impairment/matched healthy subjects
[7] = severe hepatic impairment/matched healthy subjects

For CCc1cc2c(cc1N1CCC(N3CCOCC3)CC1)C(C)(C)c1[nH]c3cc(C#N)ccc3c1C2=O [Alectinib], the “protein binding in vitro” value [1] is listed as ≥ 99%, the “changes in vital signs, laboratory values, or electrocardiogram measurements” value ([2]; single oral 300 mg, during the study) is listed as “No clinically significant changes” and the tolerability ([2]; single oral dose of 300 mg, healthy subjects and subjects with moderate or severe hepatic impairment) is listed as “well tolerated”. It also gave a fraction unbound ([3]; healthy subjects matched for moderate) of 0.00206, a fraction unbound ([3]; healthy subjects matched for severe) of 0.0014 and a fraction unbound ([3]; moderate hepatic impairment) of 0.00229. The fraction unbound ([3]; severe hepatic impairment) was 0.00179, the “GMR of unbound AUC0‐∞” value [3, 6] was 186% and the “GMR of unbound Cmax” value [3, 6] was 148%. For the same compound, the “GMR of unbound AUC0‐∞” value [3, 7] was 285%, the “GMR of unbound Cmax” value [3, 7] was 130% and the “increase in exposure on coadministration of a potent CYP3A inhibitor” value [4] was 75%. The “GMR of total AUC0‐∞” value [5, 6] was 160%, the “GMR of total Cmax” value [5, 6] was 128% and the “GMR of total AUC0‐∞” value [5, 7] was 220%. The “GMR of total Cmax” value [5, 7] was 100%.
